Results: PMC6489120 (Journal of medicinal chemistry, 2018)
In brackets after ≈: the same amount, converted by molar mass.

Columns and labels:
CREBBP = CREBBP (Homo sapiens, UniProt Q92793); experiment: DiscoverX BROMOscan; type: binding; conditions: BROMOscan Kd
[1] = test system: 23 other non-BET family bromodomain containing proteins; experiment: DiscoverX BROMOscan, other non-BET bromodomains summary; type: binding; conditions: at concentrations of 3–4 µM
[2] = full pharmacokinetics in mice; type: in vivo; conditions: Balb/c, mouse, plasma, po, 25 mg/kg
How it was run: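 Balb/c mice dosed orally at 25 mg/kg (iv arm 5.0 mg/kg), test compound in 20% (v/v) PCP and 70% (v/v) PBS. Blood taken 0, 5, 15, 30 min and 1, 2, 4, 6, 8, 24 h post-dose and centrifuged; plasma held at −80 °C. Plasma levels by LC−MS/MS (C18, formic acid/CH3CN gradient, positive-ion MRM); parameters by noncompartmental analysis.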

CECR2 = CECR2 (Homo sapiens, UniProt Q9BXF3); experiment: DiscoverX BROMOscan; type: binding; conditions: BROMOscan Kd
aqueous solubility = type: physicochemical; conditions: aqueous solution
[3] = animal weight and signs of toxicity in efficacy studies; type: in vivo; conditions: all the three dose-schedules tested
other 371 kinases = experiment: kinase panel by Reaction Biology; type: biochemical; conditions: at 3 µM
EP300 = biological target: T1, EP300 (Homo sapiens, UniProt Q09472); experiment: DiscoverX BROMOscan; type: binding; conditions: BROMOscan Kd
T1 sequence (Q09472 1040-1161 limits assumed): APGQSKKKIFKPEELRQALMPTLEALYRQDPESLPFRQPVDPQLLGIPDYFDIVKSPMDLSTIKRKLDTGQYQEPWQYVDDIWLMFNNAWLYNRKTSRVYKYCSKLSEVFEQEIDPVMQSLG

BRD4 BD1 = BRD4 BD1 (Homo sapiens, UniProt O60885); experiment: fluorescence polarization binding assay, BRD4 BD1; conditions: relative to compound 24
How it was run: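 Binding measured by fluorescence polarization against recombinant human BRD4 BD1 (residues 44−168), using the group's previously established FP assay.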

CREBBP, sequence (Q92793 1081-1197 limits assumed): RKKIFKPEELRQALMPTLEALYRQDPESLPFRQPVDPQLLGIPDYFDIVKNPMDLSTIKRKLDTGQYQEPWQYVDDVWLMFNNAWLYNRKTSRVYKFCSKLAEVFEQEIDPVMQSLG
CECR2, sequence (Q9BXF3 424-538 limits assumed): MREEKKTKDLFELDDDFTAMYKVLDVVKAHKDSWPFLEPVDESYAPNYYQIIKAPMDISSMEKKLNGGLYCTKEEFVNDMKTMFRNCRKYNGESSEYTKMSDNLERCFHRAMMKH

## COc1cc2c(cc1-c1c(C)noc1C)[nH]c1nc(C)nc(Nc3cc(C4CC4)nn3C)c12 [Compound 28, N-(3-Cyclopropyl-1-methyl-1H-pyrazol-5-yl)-7-(3,5-dimethylisoxazol-4-yl)-6-methoxy-2-methyl-9H-pyrimido[4,5-b]indol-4-amine]
CREBBP
  selectivity for BET bromodomains over CREBBP: > 20 fold
[1]
  binding affinity to 23 other non-BET bromodomain containing proteins: no appreciable binding affinity
[2]
  Cmax: 6.4 µM
CECR2
  selectivity for BET bromodomains over CRCR2: > 50 fold
Aqueous solubility; pH 3, aqueous buffer
  solubility: 19.5 ± 5.5 µM (≈ 8.65 µg/mL)
Aqueous solubility; pH 11, aqueous buffer
  solubility: 14 ± 0.5 µM (≈ 6.21 µg/mL)
[3]
  other signs of toxicity: does not cause other signs of toxicity
  weight loss: no more than 5%
Other 371 kinases
  inhibition against other 371 kinases: no appreciable inhibition
EP300
  selectivity for BET bromodomains over EP300: > 50 fold

## COc1cc2c(cc1-c1c(C)noc1C)[nH]c1nc(C)nc(Nc3c(C)c(C4CC4)nn3C)c12 [Compound 37, N-(3-Cyclopropyl-1,4-dimethyl-1H-pyrazol-5-yl)-7-(3,5-dimethylisoxazol-4-yl)-6-methoxy-2-methyl-9H-pyrimido[4,5-b]indol-4-amine]
BRD4 BD1
  times less potent than 24 in binding to BRD4 BD1: > 5 times
